# CRFBP-R2 block = antagonists of CRF-binding protein/CRF-R2 receptor complex. HEK293 CRF-R2/CRF-BP, CRF-induced calcium fluorescence. AID 588475. 350,000 tested, 0.59% active. inhibition, % at 11.8 µM;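 active means inhibition of the ligand-induced calcium signal above about 50% at the single tested concentration, limit read from the data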
# DDE Tn6 FP inh = disrupts Tn6 cyclic peptide binding to fibrin D-Dimer-E complex. P02675. Fibrin DD(E) TRITC-Tn6 fluorescence polarization displacement. inhibition, % at 8.3 µM. 370,000 tested, 0.21% active. AID 720509;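 active means inhibition above a per-campaign cutoff: mean of compounds within control limits plus 3 SD, cut at about 15% in these data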;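 further: 0% = median of all compound wells on the plate and 100% = blocking peptide control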
# proKLK7 act = activates the human kallikrein-7 zymogen | purified proKLK7, EDANS-DABCYL substrate fluorescence; 100% is mature enzyme control, 0% vehicle | AID 652039 | activation, % at 7 µM | P49862 | 370,000 tested, 0.9% active;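 active means activation above the mean of all tested compounds plus 3 SD, computed per campaign excluding outliers beyond control limits, cut at about 13% in these data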
# Target sequence (P49862 whole entry, looked up): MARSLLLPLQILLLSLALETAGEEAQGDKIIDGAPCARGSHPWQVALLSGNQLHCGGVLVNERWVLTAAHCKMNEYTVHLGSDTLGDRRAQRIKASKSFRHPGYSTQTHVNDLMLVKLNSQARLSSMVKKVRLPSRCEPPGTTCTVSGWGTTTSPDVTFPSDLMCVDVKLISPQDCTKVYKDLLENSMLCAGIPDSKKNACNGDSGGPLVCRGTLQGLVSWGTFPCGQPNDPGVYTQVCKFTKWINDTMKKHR
# Tn7 DDE FP = DD(E)-Tn7 binding inhibition, primary FP screen | FP displacement of FITC-Tn7 peptide from fibrin DD(E); 0% = median of compound wells per plate | inhibition, % at 8.3 µM | 370,000 tested, 0.13% active | AID 720508;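 active means inhibition above the mean of compounds falling within the control limits plus 3 SD of them, cut at about 14% in these data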;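 further: 0% = plate median of compound wells and 100% = 10 µM Aha-Tn7 peptide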
#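 Assay system: Human clot-derived fibrin DD(E) complex | Buffer or medium: Tris/NaCl/CaCl2 buffer, pH 7.8 | Repeats: One replicate per compound | Benchmarks: Aha-Tn7 high control | Measure: % inhibition scaled between sample-field median and high-control FP | Schedule: 10 min plus 3 h, room temperature | Signal: Fluorescence polarization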
# CendR NRP1 mod = modulators of CendR peptide binding to human neuropilin-1; O14786; FAM-RPARPAR peptide binding to NRP-1, fluorescence polarization; inhibition, % at 25 µM; 360,000 tested, 0.85% active;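 active means inhibition or corrected inhibition above about 18%, plus a signal ratio from 0.5 to 1.5, limit read from the data, passing the limit was not always enough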
# CRFR2-BP ag = agonists of human CRF-binding protein/CRF-R2 receptor complex | HEK293 CRF-R2/CRF-BP, calcium dye fluorescence (FLIPR); percent of saturating CRF peptide response | activation, % at 13.2 µM | 350,000 tested, 0.46% active;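 active means activation of at least 50%, plus an integration ratio under a set limit after plate pattern correction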;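 further: plate controls were neutral control wells without compound for no effect and CRF at EC100 for full effect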
# proKLK7 act conf = confirmation of human kallikrein-7 zymogen activators | purified proKLK7, EDANS-DABCYL substrate fluorescence; scaled: vehicle 0, mature enzyme 100 | 3,200 tested, 68% active | AID 686949 | activation, % at 7 µM | shares compounds with proKLK7 act;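 active means activation, as change over the incubation, above the mean of all tested compounds plus 3 SD, cut at about 13% in these data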
# EDANS-DABCYL int = counter-screen for kallikrein-7 activators: EDANS-DABCYL optical interference. shares compounds with proKLK7 act. EDANS-DABCYL substrate fluorescence interference, no enzyme, 4 h; solvent 0%, active enzyme control 100%. activation, % at 7 µM. 3,200 tested, 80% active;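 active means activation above the all-compound mean plus 3 SD, ignoring values outside control-based bounds, cut at about 4.8% in these data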;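 further: value is the 4 h activation minus the activation read at time zero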
# EDANS interf = counter-screen for kallikrein-7 activators: EDANS-DABCYL interference, dose response; EDANS-DABCYL peptide fluorescence interference, no enzyme; EC50, µM; AID 720493; shares compounds with proKLK7 act; 250 tested, 20% active;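 active means compounds that raise the fluorescence signal in this interference counterscreen, with EC50 at or below 10 µM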;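 further: intact quenched peptide substrate alone read at 355 nm excitation and 520 nm emission; signal is fluorescence gain from T0 to T4 after four hours at room temperature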
# * hit, by the source's call; i = inactive; nt = not tested or not shown. Rows were chosen to be rich in hits. Some 2.9% of all compounds tested hit in one or more screens of this group.
SMILES,CRFBP-R2 block,DDE Tn6 FP inh,proKLK7 act,Tn7 DDE FP,CendR NRP1 mod,CRFR2-BP ag,proKLK7 act conf,EDANS-DABCYL int,others
Cc1nn(C)cc1S(=O)(=O)N1CCCC(C(=O)O)C1 (stereo not drawn),8,2,0,-3,-3,0,nt,nt,
COCCn1c(SCC(=O)Nc2ccccc2F)nc2c([nH]c3ccccc32)c1=O,9,1,-2,1,-5,-1,nt,nt,
CCOC(=O)[C@]12CCCCC/C=C\1N(Cc1ccc(OC)cc1)C(=O)[C@H]2CC(=O)NCCCCc1ccccc1,nt,-2,0,2,nt,nt,nt,nt,
C#CCNC(=O)CSCc1nc(-c2ccc(OCC)cc2)oc1C,nt,-6,nt,-1,nt,nt,nt,nt,
O=C1c2ccccc2/C(=C\c2ccc(O[C@@H]3CCCCO3)cc2)N1c1ccccc1,nt,-5,100*,7,nt,nt,4,15*,
CCOC(=O)[C@]12CCCCC/C=C\1N(CCc1ccc(Cl)cc1)C(=O)[C@H]2CC(=O)NCc1cccc(C(F)(F)F)c1,nt,-2,0,8,nt,nt,nt,nt,
COc1cccc(NC(=O)c2cc(-c3ccc(OC)cc3OC)nc3ccccc23)c1,0,-7,67*,2,0,2,-14,-12,
CCn1c2ccccc2c2cc(NC(=O)COC(=O)c3cc(F)ccc3C)ccc21,nt,-4,0,-6,nt,nt,nt,nt,
CSc1ccc(/C=C/C(=O)OCC(=O)NC2CCCC2)cc1,5,2,19*,-2,3,-1,-2,4,
COc1ccc(-n2c(SCC(=O)NCCCSC)nnc2-c2ccncc2)cc1,nt,1,0,-8,nt,nt,nt,nt,
CCN(CC)C(=O)[C@H]1C[C@H](CC(=O)NCCCn2ccnc2)C(=O)N2CCc3c([nH]c4cc(-c5ccco5)ccc34)[C@]12C,-2,-3,95*,5,9,0,69*,74*,
CC(/C=N/NC(=O)c1ccncc1)=C\c1ccc(C(C)C)cc1,-35,-2,0,0,11,1,nt,nt,
CNS(=O)(=O)c1cccc(C(=O)OCc2cc(=O)oc3c(C)c(O)ccc23)c1,10,-8,265*,-2,-3,14,603*,607*,
COc1ccc2c(c1)c1ncn(CCN3CCNCC3)c(=O)c1n2C,-5,-4,25*,5,1,3,18*,17*,
N#CC1C(=O)NC(c2ccccc2)=CC1c1ccccc1 (stereo not drawn),19,-1,124*,1,2,-2,110*,103*,
O=C(C1CCCN1S(=O)(=O)c1cccc([N+](=O)[O-])c1)N1CCN(c2ccccc2)CC1 (stereo not drawn),nt,13,0,-7,nt,nt,nt,nt,
Cc1ccc(CNC(=O)C2CCN(S(=O)(=O)c3ccc4c(c3)CC(C)N4C(=O)C3CC3)CC2)cc1 (stereo not drawn),-2,5,0,5,10,0,nt,nt,
O=C(Nc1nccs1)c1cc(N2CCOCC2)nc2ccccc12,-12,3,18*,-1,2,-1,14*,12*,
CCN1CCN(C(=O)c2cc3c(=O)n4ccccc4nc3s2)CC1,0,3,55*,-4,5,1,44*,57*,
CN1CCC(N[C@@H](Cc2c[nH]c3ccccc23)C(=O)NCCCc2ccccc2)(C(=O)NCCc2c[nH]c3ccccc23)CC1,nt,9,nt,-10,nt,nt,nt,nt,
CSc1ccc(/C=C/C(=O)c2c(O)cc(C)oc2=O)cc1,-1,7,14*,-2,-51,6,-4,-3,
COc1ccc(-n2cc(COC(=O)NCCc3c[nH]c4ccccc34)nn2)cc1,nt,-3,0,-5,nt,nt,nt,nt,
COC(=O)COc1ccc(-c2ccccc2)cc1C=O,33,6,14*,-6,-2,0,-12,-16,
O=C(N=C1N(CC2CC2)CC2(C=C3CCCCC3n3c(=O)n(-c4ccccc4)c(=O)n32)N1C(=O)OCc1ccccc1)c1ccccc1 (stereo not drawn),nt,9,0,6,nt,nt,nt,nt,
CCCCc1c(-c2ccccc2OC)ncn1Cc1cccc(F)c1F,nt,3,0,7,nt,nt,nt,nt,
SMILES,CRFBP-R2 block,DDE Tn6 FP inh,proKLK7 act,Tn7 DDE FP,CendR NRP1 mod,CRFR2-BP ag,proKLK7 act conf,EDANS-DABCYL int,others
COC(=O)[C@]12C[C@H](CC(=O)NCCC(C)C)C(=O)N(CCC3=CCCCC3)C1=C[C@H](C(C)C)O[C@@H]2C1CC1,nt,-5,0,-3,nt,nt,nt,nt,
CC(=O)N1CCN(C2=Nc3cccc4cccc2c34)CC1,5,11,60*,1,9,12,22*,19*,EDANS interf=i
CCC(=O)N1CCc2cc(OC)c(OC)cc2C1COc1ccc(C(=O)OC)cc1 (stereo not drawn),20,0,0,5,6,-2,nt,nt,
Cc1cc(C)c2nc3nc(C)c(C)cc3c(N)c2c1,111*,-3,50*,4,-11,71*,34*,41*,
CCC(C)NC(=O)c1cc2cc3ccc(OC)cc3nc2s1 (stereo not drawn),-29,9,30*,-2,-1,-2,3,5.7*,
COC(=O)C1=C(C)N(Cc2ccccc2C(F)(F)F)C(=NCc2ccc(OC)cc2)NC1c1ccccc1C(F)(F)F (stereo not drawn),nt,4,0,8,nt,nt,nt,nt,
COc1cc(/C=C/C(=O)OCC(=O)Nc2ccc3c(c2)OCCO3)ccc1OCC#N,-9,4,38*,2,2,0,128*,110*,
O=C1/C(=C/c2cccc(F)c2)Oc2cc(O)ccc21,-8,-6,21*,4,-70,50,56*,79*,
O=C(Nc1ccc(NC(=O)c2cccs2)cc1)c1cccs1,5,1,14*,4,0,1,30*,22*,EDANS interf=>70
COc1ccc(S[C@]2(C(=O)N3CCOCC3)CC(=O)N(c3ccccc3)[C@@H]2c2ccc(OC)cc2)cc1,nt,3,2,-3,nt,nt,nt,nt,
COc1ccc(C(=O)/C=C/c2ccc(O)cc2)cc1,16,0,18*,7,-20,2,4,5.5*,
CC1CN(C2=Nc3cccc4cccc2c34)CC(C)O1 (stereo not drawn),-3,3,44*,-3,4,7,6,5.7*,
COc1ccc(Cn2cc(COC(=O)Nc3ccc(F)cc3)nn2)cc1,nt,4,0,8,nt,nt,nt,nt,
CN1C(=O)c2cccc3c(S(=O)(=O)N4CCCC4C(=O)O)ccc1c23 (stereo not drawn),12,-3,17*,-6,11,-2,42*,46*,
C[C@H]1C2CC(OC(=O)Nc3ccc(C#N)cc3)C(C2)[C@H]2CCCCN21 (stereo partly drawn),nt,3,0,3,nt,nt,nt,nt,
COc1ccc2nc3cc(Cl)ccc3c(Nc3cc(C(C)C)c(O)cc3C)c2c1,10,0,20*,7,8,1,0,2,

# Screens: PubChem, several laboratories
